The text below walks through data of ChEMBL document CHEMBL2021835 (J Med Chem, 2012).

Series [1] has as its system MV4-11. Put plainly: Cytotoxicity against human MV4-11 cells expressing STAT5 after 48 hrs by alamar blue fluorescent staining. The class given is functional, cell-based. The conditions noted are these: MV4-11, 48 h. The method in brief:
(§1)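 Cells seeded at 1 × 10^5 in exponential growth and treated at 10, 20 and 40 μM. Viability was read by Alamar Blue fluorescence daily over 3 consecutive days.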
Background: Alamar Blue is a resazurin reagent that responds to reducing activity.

The subject of series [2] is K562. In words: Cytotoxicity against human K562 cells expressing STAT5 after 48 hrs by alamar blue fluorescent staining. Particulars: K562, 48 h. It is filed as functional, cell-based. The method in brief: as §1
Series [3] concerns K562. Put plainly: Induction of apoptosis in human K562 cells assessed as late apoptotic cells at 40 uM after 24 hrs using annexin-V FITC/PI double staining by flow cytometry (reference value: 5.6%). It is filed as functional. On the technique in general: Flow cytometry measures light scatter and fluorescence of single cells or particles in a stream.
The subject of series [4] is K562. Put plainly: Induction of apoptosis in human K562 cells assessed as viable cells at 40 uM after 24 hrs using annexin-V FITC/PI double staining by flow cytometry (reference value: 92.8%). Particulars: K562, 24 h, read-out: Activity. It is filed as functional.
Series [5] deals with K562. In words: Induction of apoptosis in human K562 cells assessed as early apoptotic cells at 40 uM after 24 hrs using annexin-V FITC/PI double staining by flow cytometry (reference value: 1.26%). The class given is functional.
Series [6] is described as follows: Cytotoxicity against human Bone marrow cells up to 160 uM after 72 hrs by alamar blue fluorescent staining. It is filed as cell-based. Particulars: bone marrow cell.
In series [7] the target is T1, Bcr/Abl fusion protein (Homo sapiens) (UniProt P00519+P11274). In words: Inhibition of BCR-ABL-mediated STAT5 phosphorylation in human K562 cells after 6 hrs by Western blotting analysis. The class given is cell-based. In short, it runs like this: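 K562 cells were treated for 6 h and 1 × 10^7 cells were lysed in RIPA buffer. Lysates were run on SDS-PAGE and blotted to PVDF, blocked in 5% BSA/PBS-0.1% Tween 20, and probed for pSTAT5, STAT5, pSTAT3, STAT3 and GAPDH. Detection used HRP anti-rabbit with ECL, and bands were quantified by imaging.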
T1 sequence (P00519 whole entry, looked up, the tested form may be a part): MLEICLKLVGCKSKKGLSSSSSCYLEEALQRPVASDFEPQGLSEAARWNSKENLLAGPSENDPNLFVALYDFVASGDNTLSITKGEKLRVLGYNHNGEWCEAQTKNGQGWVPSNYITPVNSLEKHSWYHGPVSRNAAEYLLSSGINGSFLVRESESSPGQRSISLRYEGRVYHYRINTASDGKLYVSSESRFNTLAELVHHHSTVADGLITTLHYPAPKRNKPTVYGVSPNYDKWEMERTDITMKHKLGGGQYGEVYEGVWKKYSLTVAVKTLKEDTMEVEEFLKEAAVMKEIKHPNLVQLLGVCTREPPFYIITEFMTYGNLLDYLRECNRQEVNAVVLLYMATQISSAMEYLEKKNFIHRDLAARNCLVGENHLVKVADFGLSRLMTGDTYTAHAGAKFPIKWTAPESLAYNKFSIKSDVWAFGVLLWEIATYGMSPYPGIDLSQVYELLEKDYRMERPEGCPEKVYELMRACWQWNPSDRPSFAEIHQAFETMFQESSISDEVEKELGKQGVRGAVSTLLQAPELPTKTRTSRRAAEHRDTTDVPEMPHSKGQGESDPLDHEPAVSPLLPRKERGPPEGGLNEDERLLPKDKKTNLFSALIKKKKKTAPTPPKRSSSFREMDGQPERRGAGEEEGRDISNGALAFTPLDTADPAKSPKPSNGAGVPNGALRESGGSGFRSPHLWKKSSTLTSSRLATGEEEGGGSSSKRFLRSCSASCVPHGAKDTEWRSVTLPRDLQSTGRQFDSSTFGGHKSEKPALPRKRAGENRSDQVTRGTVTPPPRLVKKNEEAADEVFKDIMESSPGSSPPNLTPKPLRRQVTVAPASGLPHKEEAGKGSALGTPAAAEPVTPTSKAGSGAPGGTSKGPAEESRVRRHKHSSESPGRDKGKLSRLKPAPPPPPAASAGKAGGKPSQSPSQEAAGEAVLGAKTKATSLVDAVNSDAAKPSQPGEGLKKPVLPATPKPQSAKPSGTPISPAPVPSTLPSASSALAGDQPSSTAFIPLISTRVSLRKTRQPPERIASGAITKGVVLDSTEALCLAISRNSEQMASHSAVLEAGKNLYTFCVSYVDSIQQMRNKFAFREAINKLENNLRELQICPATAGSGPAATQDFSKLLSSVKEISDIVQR
T1 sequence (P11274 whole entry, looked up, the tested form may be a part): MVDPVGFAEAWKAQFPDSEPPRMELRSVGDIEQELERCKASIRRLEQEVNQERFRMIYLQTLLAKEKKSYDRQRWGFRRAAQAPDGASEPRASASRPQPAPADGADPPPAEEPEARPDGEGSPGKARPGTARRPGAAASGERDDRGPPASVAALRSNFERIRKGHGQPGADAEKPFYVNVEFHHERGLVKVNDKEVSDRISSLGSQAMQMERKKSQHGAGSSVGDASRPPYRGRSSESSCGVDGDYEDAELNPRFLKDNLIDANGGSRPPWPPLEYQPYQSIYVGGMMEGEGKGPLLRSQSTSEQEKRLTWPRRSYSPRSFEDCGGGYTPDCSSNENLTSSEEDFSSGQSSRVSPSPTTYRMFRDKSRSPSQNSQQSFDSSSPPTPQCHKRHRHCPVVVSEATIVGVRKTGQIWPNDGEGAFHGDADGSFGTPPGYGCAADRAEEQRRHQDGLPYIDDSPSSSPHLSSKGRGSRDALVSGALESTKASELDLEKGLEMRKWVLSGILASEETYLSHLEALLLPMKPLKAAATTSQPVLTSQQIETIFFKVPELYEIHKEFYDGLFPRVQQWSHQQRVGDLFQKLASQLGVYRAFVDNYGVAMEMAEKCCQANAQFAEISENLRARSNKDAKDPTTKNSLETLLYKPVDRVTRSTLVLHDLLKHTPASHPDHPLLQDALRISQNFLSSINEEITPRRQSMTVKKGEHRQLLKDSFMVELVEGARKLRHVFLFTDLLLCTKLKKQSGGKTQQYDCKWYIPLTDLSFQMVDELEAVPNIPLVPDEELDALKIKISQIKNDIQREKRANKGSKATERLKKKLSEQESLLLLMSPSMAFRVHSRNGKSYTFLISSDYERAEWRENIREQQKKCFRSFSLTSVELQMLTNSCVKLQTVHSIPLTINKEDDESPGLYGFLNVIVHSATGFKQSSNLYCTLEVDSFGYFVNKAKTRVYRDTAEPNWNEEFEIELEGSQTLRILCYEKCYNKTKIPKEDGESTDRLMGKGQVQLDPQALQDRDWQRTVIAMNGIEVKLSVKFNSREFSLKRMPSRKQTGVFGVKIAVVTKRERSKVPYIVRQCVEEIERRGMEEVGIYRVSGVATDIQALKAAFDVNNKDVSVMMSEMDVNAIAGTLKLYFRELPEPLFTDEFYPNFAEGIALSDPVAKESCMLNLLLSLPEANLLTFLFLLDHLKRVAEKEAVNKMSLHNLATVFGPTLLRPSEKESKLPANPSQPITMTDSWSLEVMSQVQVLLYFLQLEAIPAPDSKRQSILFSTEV

Series [8] addresses T1, Bcr/Abl fusion protein (Homo sapiens). In words: Inhibition of BCR-ABL-mediated AKT phosphorylation in human K562 cells at 40 uM after 6 hrs by phospho-flow cytometry. It is filed as cell-based. In short, it runs like this:
(§2)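 K562 cells were treated at 40 μM for 6 h, or left untreated, then fixed. Cells were stained with unlabeled rabbit monoclonal antibodies to pSTAT3, pSTAT5 or pAKT1, detected with Cy5-anti-rabbit IgG, and read by flow cytometry.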

Series [9] has the same target. Put plainly: Inhibition of BCR-ABL-mediated STAT5 phosphorylation in human K562 cells at 40 uM after 6 hrs by phospho-flow cytometry. It is filed as cell-based. In short, it runs like this:
as §2

Series [10] has as its target T2, Signal transducer and activator of transcription 5A (Homo sapiens) (UniProt P42229).
T2 sequence (whole entry): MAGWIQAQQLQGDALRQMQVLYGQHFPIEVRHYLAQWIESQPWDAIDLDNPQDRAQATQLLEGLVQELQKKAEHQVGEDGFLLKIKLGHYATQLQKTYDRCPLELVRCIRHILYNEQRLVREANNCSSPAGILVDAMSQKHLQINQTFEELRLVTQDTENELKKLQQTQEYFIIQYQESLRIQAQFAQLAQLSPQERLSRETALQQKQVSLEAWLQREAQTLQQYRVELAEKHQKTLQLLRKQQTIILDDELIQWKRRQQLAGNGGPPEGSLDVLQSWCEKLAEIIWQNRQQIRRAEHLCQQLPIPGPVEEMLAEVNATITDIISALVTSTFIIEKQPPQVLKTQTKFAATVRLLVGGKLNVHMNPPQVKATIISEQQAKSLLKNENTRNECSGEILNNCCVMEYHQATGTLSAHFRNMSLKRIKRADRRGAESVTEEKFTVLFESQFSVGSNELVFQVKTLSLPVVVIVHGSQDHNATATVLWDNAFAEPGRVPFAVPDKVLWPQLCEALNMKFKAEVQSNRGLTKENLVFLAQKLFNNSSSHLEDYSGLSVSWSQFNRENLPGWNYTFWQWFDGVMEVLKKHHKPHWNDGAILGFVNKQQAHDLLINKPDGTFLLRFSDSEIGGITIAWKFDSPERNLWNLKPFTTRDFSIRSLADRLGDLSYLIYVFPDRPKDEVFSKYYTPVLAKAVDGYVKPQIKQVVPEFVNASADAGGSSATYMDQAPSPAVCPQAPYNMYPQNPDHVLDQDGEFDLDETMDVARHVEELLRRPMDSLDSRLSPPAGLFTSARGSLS
In words: Inhibition of STAT5-mediated MCL-1 expression in human K562 cells at 40 uM after 6 hrs by RT-PCR analysis. The class given is cell-based. The method in brief: (§3)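 K562 cells were treated at 40 μM for 6 h. Transcript levels of the STAT5 target genes were measured by RT-PCR.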

The target of series [11] is T2, Signal transducer and activator of transcription 5A (Homo sapiens). In words: Inhibition of STAT5-mediated C-MYC expression in human K562 cells at 40 uM after 6 hrs by RT-PCR analysis. It is filed as cell-based. The method in brief: as §3
The target is the same in series [12]. In words: Inhibition of STAT5 binding to C-MYC promoter region human K562 cells at 40 uM after 6 hrs by chromatin immunoprecipitation assay. It is filed as cell-based. In short, it runs like this: (§4)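 K562 cells were treated at 40 μM for 6 h, cross-linked with 1% formaldehyde and lysed. Chromatin was sonicated to 300–500 bp, keeping 1/20 as input. It was immunoprecipitated overnight at 4 °C with anti-phospho-STAT5 (Tyr694) at 1:50 or control rabbit IgG, pulled down on Protein G agarose, and promoter regions were detected by PCR.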

Series [13] has the same target. Put plainly: Inhibition of STAT5 binding to cyclin D1 promoter region human K562 cells at 40 uM after 6 hrs by chromatin immunoprecipitation assay. It is filed as cell-based. In short, it runs like this:
as §4

Structures are written as SMILES. Calls of active or inactive are those of the source. No cut-off for these calls is given here.

What is called IC50 is the concentration at which inhibition is half-maximal. A low value points to greater potency in that assay. On to `Cc1cc(C)c(S(=O)(=O)N(C)CC(=O)N(Cc2ccc(C3CCCCC3)cc2)c2ccc(C(=O)O)c(O)c2)c(C)c1`, for which the IC50 in [1] was found to be 17 µM; in [2], 42 µM. Further, the Activity in series [3] is recorded as 81.5%; in [5] it was 5.57%; in series [6], “Non-toxic”. Moreover, the viability at 40 µM in series [4] amounted to 12.5%. Further, the inhibition entry in [7] is “Dose-dependent effect”. The inhibition result in series [8] was “inactive”. For the same compound, the inhibition entry in [9], in series [10], in [11], in series [12] and in series [13] was “Active” throughout.
